Shown are actives, neighbours in structure and some others; about 3.8% of the full set was active somewhere.
INS promoter inh: inhibitors of insulin promoter-driven GFP, primary screen, imaging, TRM-6 cells (human fetal islet line), eGFP reporter, cell count; reporter expression induced with tamoxifen; inhibition, % at 2 µM; 0.9% of 130,000 active; AID 1273, 2008;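 active means inhibition above the mean plus 3 SD, with well images judged a real hit on visual review, cut at about 60% in these data, passing the limit was not always enough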
RAM network inh: inhibitors of the yeast RAM network, primary screen, dse1pr::URA3 reporter, 5-FOA selection | S. cerevisiae dse1pr::URA3 reporter, 5-FOA growth OD615, 2 d; analog-sensitive cbk1-as2 kinase mutant strain | inhibition, % at 50 µM | 1.8% of 190,000 active;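 active means inhibition above a set limit, 3 SD over mean compound inhibition, cut at about 8.4% in these data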;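 further: inhibition rescues growth on 5-FOA so higher OD means more RAM inhibition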
NPY2 pot ag: NPY-Y2 potentiators or agonists, primary screen, cell-based; cells expressing NPY-Y2, potentiator/agonist read-out; AID 1359, 2008; 0.45% of 220,000 active; Neuropeptide Y receptor type 2 (Homo sapiens), P49146; activation, % at 3.6 µM; in the data active means activation above about 27%;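 further: cells stimulated with NPY near EC25 plus isoproterenol at EC100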
NPY-Y2 antag: NPY-Y2 receptor antagonists, primary screen, cell-based; inhibition, % at 2.7 µM; Neuropeptide Y receptor type 2 (Homo sapiens), P49146; NPY-Y2 expressing cells, antagonist mode; 0.99% of 140,000 active; in the data active means inhibition above about 17%
NPY Y1 blocker: NPY-Y1 receptor antagonists, primary screen, cell-based; inhibition, % at 3.6 µM; Neuropeptide Y receptor type 1 (Homo sapiens), P25929; 1% of 200,000 active; HEK293-CNG Y1 cells, membrane potential fluorescence; NPY at EC95, then isoproterenol; AID 1040, 2008;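 active means inhibition above the campaign mean inhibition of all tested compounds plus 3 SD, cut at about 20% in these data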
Target sequence (P25929 whole entry, looked up): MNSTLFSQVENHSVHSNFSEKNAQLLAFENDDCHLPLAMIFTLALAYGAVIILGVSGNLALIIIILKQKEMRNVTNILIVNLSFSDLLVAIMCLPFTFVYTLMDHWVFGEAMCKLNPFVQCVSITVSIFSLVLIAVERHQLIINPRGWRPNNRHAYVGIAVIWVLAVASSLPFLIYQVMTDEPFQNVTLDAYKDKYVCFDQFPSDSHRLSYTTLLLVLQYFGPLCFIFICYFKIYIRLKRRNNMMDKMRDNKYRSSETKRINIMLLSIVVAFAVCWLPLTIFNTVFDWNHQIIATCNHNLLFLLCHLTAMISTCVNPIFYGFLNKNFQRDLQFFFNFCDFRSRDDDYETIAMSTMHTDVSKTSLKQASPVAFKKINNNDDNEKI
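Test system: HEK293 cells co-expressing NPY Y1 receptor and cyclic-nucleotide gated channel; Also added: NPY (25 nM), isoproterenol (1 µM), Ro 20-1724 (25 µM); Compound dosing: one concentration, 3.6 µM, in 0.4% DMSO; Timing: dye 3 h, compound 60 min room temperature, stimulation 45 min; Technique: Membrane-potential fluorescent dye readout.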
NPY-Y1 PAM-ag: NPY-Y1 receptor potentiators or agonists, primary screen, cell-based | NPY-Y1 expressing cells, potentiator/agonist activation | 0.37% of 220,000 active | activation, % at 3.6 µM; in the data active means activation above about 33%, passing the limit was not always enough;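 further: cells stimulated with NPY at EC10 then isoproterenol at EC100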
Hits are given with their value; - = inactive; . = no result shown.

SMILES	INS promoter inh	RAM network inh	NPY2 pot ag	NPY-Y2 antag	NPY Y1 blocker	NPY-Y1 PAM-ag
CCOC(=O)c1sc(NC(=O)C(CC)Sc2nnc3c4ccccc4n(C(C)C)c3n2)nc1C (centres undefined)	.	8.6	-	-	-	-
COc1ccc(C(=O)O)cc1S(=O)(=O)N(C)C	-	-	-	.	-	-
COc1ccccc1-n1cc(C(=O)c2cc(Cl)ccc2O)cc(C#N)c1=O	-	9.7	-	.	-	-
O=S(=O)(c1ccc(-c2nnc(SCc3ccccc3)o2)cc1)N1CCCC1	.	9.3	-	-	-	-
Cc1ccc(/C=C(\C#N)c2nc3ccccc3[nH]2)s1	96	-	-	-	-	-
CCOC(=O)c1cnc2ccc(OCC)cc2c1N1CCN(c2ccccc2)CC1	-	-	-	17	29	-
CCOCC(=O)Nc1ccccc1C(=O)N1CCOCC1	-	-	-	.	-	-
CC(C)OC(=O)c1c(NC(=O)CCn2nnc3ccccc32)sc2c1CCCC2	.	9.5	-	-	-	-
O=C(NCc1ccccn1)C(=O)NCc1ccccn1	80	-	-	.	-	-
CCc1ccc(C2=NN(CCC(=O)NC3CC3)C(=O)CC2)cc1	-	-	-	-	-	-
COc1cc(/C=C/C(=O)O)ccc1OS(=O)(=O)c1cc(C)ccc1C	-	-	-	.	-	-
O=C(OCc1nnc(-c2ccc(Cl)cc2)o1)c1ccncc1	-	-	-	-	-	-
Cc1[nH]n(-c2ccccc2)c(=O)c1N=Nc1ccccc1O	.	9.9	-	.	-	-
CC(=O)NCCc1c[nH]c2ccc(OCC(O)CNC(C)(C)C)cc12 (centres undefined)	.	.	57.3	.	.	81.4
COc1ccc(CN(C#N)c2nc(SC)nc(N(C)C)n2)cc1	.	11	-	-	-	-
COc1ccc(-n2c(Cc3cccn3C)nnc2SCC(=O)Nc2ccccc2)cc1	.	9.8	-	-	-	-
N=c1c(-c2nc3ccccc3[nH]2)cc(C(=O)c2cccs2)nn1-c1ccc(Cl)cc1	-	.	43	-	-	48
CCc1ccc(NC(=S)N2CCCCCCC2)cc1	79	-	-	.	-	-
Cc1cc(Br)c2c(c1)/C(=C/C(=O)c1cccs1)C(=O)N2	.	-	-	.	-	-
Cn1nc(C(=O)NCc2ccco2)c2ccccc2c1=O	61.5	-	-	-	-	-
CC(=O)N1CCC(C(=O)Nc2cc(C)cc(C)c2)CC1	.	.	-	.	.	-
O=C(O)c1cnc2ccccc2n1	84.6	-	-	-	-	-
COc1ccccc1OCCCOc1ccc(C)cc1Br	-	-	-	-	-	-
CO/N=C(\c1nonc1N)N1CCN(c2ccc([N+](=O)[O-])cc2Cl)CC1	-	-	-	-	-	-
CCN(CC)C(=O)CSC1=Nc2ccccc2C2=NC(c3ccccc3)C(=O)N12 (centres undefined)	-	-	-	-	-	-
SMILES	INS promoter inh	RAM network inh	NPY2 pot ag	NPY-Y2 antag	NPY Y1 blocker	NPY-Y1 PAM-ag
Oc1ccc2ccccc2c1N=Nc1ccccn1	-	-	-	-	-	-
COC(=O)C(NS(C)(=O)=O)(c1c(C)[nH]c2ccccc12)C(F)(F)F (centres undefined)	.	-	-	-	-	-
CSCCC(NC(=O)c1ccc([N+](=O)[O-])cc1Cl)C(=O)OCC(=O)NCCCc1ccccc1 (centres undefined)	-	9.5	-	-	-	-
Cc1c(N=C2Nc3cccc4cccc2c34)c(=O)n(-c2ccccc2)n1C	-	-	-	-	-	-
Clc1ccc(-c2c[n+](Cc3ccc(Cl)cc3Cl)c3n2CCCCC3)cc1	.	.	-	.	.	-
COc1ccc(C(=O)OCn2nnc3ccccc3c2=O)cc1OC	-	8.8	-	-	-	-
Cc1onc(-c2ccccc2)c1C(=O)NNC(=S)NC(=O)c1ccc2c(c1)OCO2	.	.	-	.	.	-
O=C(Nc1cccc(C(=O)O)c1)/C(=C/c1ccc([N+](=O)[O-])cc1)NC(=O)c1ccccc1	.	9.9	-	.	-	-
O=C(CSc1nnc2c(n1)[nH]c1ccccc12)NCc1ccco1	.	-	-	.	-	-
Cc1c(C(=O)NCc2ccc3c(c2)OCO3)oc2ccccc12	-	-	-	-	-	-
COC(=O)Cc1c[nH]c2ccc(OCC(O)CNC(C)C)cc12 (centres undefined)	.	-	88.1	-	-	101.3
CCc1nnc2c3cnn(-c4ccccc4)c3ncn12	78	-	-	-	-	-
COc1cc(/C=N/n2c(SC)nnc(C(C)(C)C)c2=O)ccc1O	77	-	-	-	-	-
CCCCCCCCCCCCCCCC[n+]1cccc2ccccc21	.	-	-	-	-	-
NC1=NC(=O)/C(=C/c2cn(CCC(=O)O)nc2-c2ccc(Cl)cc2)S1	-	8.6	-	-	-	-
O=C(c1ccccc1)c1nn(-c2ccccc2)c2nnc(Cc3ccccc3)c(=O)n12	-	-	-	29	38	-
Cc1cc(Oc2ncccc2[N+](=O)[O-])c2cc(Cl)ccc2n1	.	.	-	.	.	-
O=C(NCCCO)c1ccc(CSc2nc3ccccc3c(=O)[nH]2)cc1	.	.	-	.	.	-
CN(C)C=Nc1ncc2c3ccccc3n(Cc3ccccc3)c2c1C#N	.	-	-	-	-	-
Cc1ccc(NS(=O)(=O)c2ccc(OCC(=O)Nc3cccc([N+](=O)[O-])c3)c(C)c2)cc1	-	-	-	-	-	44
Cc1cc(NC(=O)C2C3C(=O)N(Cc4ccc(Cl)cc4)C(C(=O)NCc4ccccc4)C34C=CC2(C)O4)no1 (centres undefined)	-	-	-	-	-	-
CCOC(=O)N1CCN(CC(O)COc2ccc(C)cc2C(C)(C)C)CC1 (centres undefined)	-	-	61	-	-	77
CS/C(N)=N/S(=O)(=O)c1ccc(NC(C)=O)cc1	.	.	-	.	.	-
C=C(C)CNC(=S)N=Nc1c(O)[nH]c2ccc([N+](=O)[O-])cc12	-	-	-	.	-	-
CCCNC(=O)Cn1c(=O)/c(=C\c2ccc(-c3ccc([N+](=O)[O-])cc3)o2)s/c1=C\C(=O)C(C)(C)C	-	9.7	-	-	-	-
CCCc1c(C)[nH]c2ccccc2c1=O	71.0	-	-	-	-	-
CCCCn1cnc2c([nH]c3ccccc32)c1=O	82	-	-	-	-	-
Cc1ccc(-c2nc3ccccc3nc2Cl)cc1	.	8.4	-	.	-	-
Clc1cccc(-c2nnc(SC/C=C/c3ccccc3)n2Cc2ccco2)c1	-	-	-	37	26	-
Cn1nnc2c[n+](CC(=O)c3ccc(Cl)cc3)cc(Br)c21	.	.	-	.	.	-

Assay outcomes (PubChem BioAssay)
